Screening data (PubChem)
Only some compounds are listed: those with a hit (about 2.3% of all), similar ones and a draw of the others.
PAD4 inh: PAD4 (human) enzyme inhibition; recombinant PAD4, RCA probe fluorescence polarization; actives 0.41% (n = 330,000); inhibition, % at 6.36 µM; Q9UM07;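 active = percent inhibition above a cutoff equal to the mean of all tested compounds plus 3 SD, cut at about 15% in these data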;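 note: 0% = PAD4 with RCA probe and DMSO and 100% = probe without PAD4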
RBBP9 inh: inhibitors of human serine hydrolase RBBP9; recombinant RBBP9, FP-Rh probe fluorescence polarization; inhibition, % at 7.94 µM; actives 0.2% (n = 220,000); AID 1515;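 active = inhibition above the campaign mean of all tested compounds plus 3 SD, cut at about 14% in these data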;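 note: plate controls were DMSO wells with RBBP9 for no effect and wells lacking RBBP9 protein for full effect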
Target sequence (O75884 whole entry, looked up): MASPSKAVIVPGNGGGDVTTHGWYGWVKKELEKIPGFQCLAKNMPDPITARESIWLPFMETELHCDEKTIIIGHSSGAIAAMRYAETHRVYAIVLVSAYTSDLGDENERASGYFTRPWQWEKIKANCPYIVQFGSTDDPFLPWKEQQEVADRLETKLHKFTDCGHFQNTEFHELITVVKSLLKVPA
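System: RBBP9 protein / Buffer or medium: Tris/NaCl buffer pH 8.0 with 0.1% Pluronic / Probe or stimulus: Serine-hydrolase probe FP-Rh, 375 nM pre-mixing / Dosing: 7.94 µM single dose, 0.794% DMSO / Times: enzyme-compound preincubation 30 min, then probe labeling 45 min, 25 °C / Technique: fluorescence polarization (mP), excitation 525 nm, emission 598 nm / Replication: singlicate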
PRMT1 FP inh: PRMT1 (human) inhibition, primary screen. Q99873. AID 652257. inhibition, % at 2.79 µM. recombinant PRMT1, activity-based probe fluorescence polarization. actives 1.3% (n = 370,000);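 active = inhibition above about 21% made by adding two undisclosed values, limit read from the data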
Fam108B counter: Fam108B inhibition, counter-screen for RBBP9 inhibitors; recombinant Fam108B, FP-Rh probe fluorescence polarization; inhibition, % at 9.51 µM; actives 0.33% (n = 300,000); AID 1947;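 active = inhibition above the screen mean inhibition plus 3 SD, computed separately per campaign, cut at about 18% in these data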;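 note: inhibitors lower polarization as less probe binds the enzyme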
PME-1 inh: PME-1 (human) inhibition | Q9Y570 | recombinant PME-1, FP-Rh probe fluorescence polarization | inhibition, % at 5.9 µM | actives 0.53% (n = 320,000);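 active = inhibition above the campaign mean of all compounds plus 3 SD, cut at about 26% in these data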;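 note: competitive labeling of PME-1 active site by serine hydrolase directed probe; 0% = PME-1 with DMSO and 100% = wells lacking PME-1 enzyme; inhibitors block probe labeling so polarization falls and inhibition rises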
GSTO1 inh: GSTO1 inhibition, counter-screen for RBBP9 inhibitors | actives 1.1% (n = 300,000) | P78417 | recombinant GSTO1, activity-based probe fluorescence polarization | inhibition, % at 5.96 µM;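 active = inhibition above the campaign mean inhibition plus 3 SD, cut at about 35% in these data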;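 note: 0% = GSTO1-1 with DMSO and 100% = wells lacking GSTO1-1 enzyme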
Target sequence (P78417 whole entry, looked up): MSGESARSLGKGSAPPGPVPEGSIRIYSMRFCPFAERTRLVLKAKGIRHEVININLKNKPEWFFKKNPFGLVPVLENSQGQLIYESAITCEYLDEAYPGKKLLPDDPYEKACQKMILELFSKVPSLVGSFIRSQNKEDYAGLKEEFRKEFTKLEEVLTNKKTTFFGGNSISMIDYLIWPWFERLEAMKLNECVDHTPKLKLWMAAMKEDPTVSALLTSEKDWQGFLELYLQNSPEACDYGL
* marks the source's active call; other numbers are inactive results; x = no result shown.

SMILES	PAD4 inh	RBBP9 inh	PRMT1 FP inh	Fam108B counter	PME-1 inh	GSTO1 inh
Cc1cc(NC(=O)C(C)C)ncc1NC(=O)CCc1ccccc1	-5	-2	3	-2	2	-3
COc1ccc(N2CCN(C(=O)c3cccc(S(=O)(=O)N4CCOCC4)c3)CC2)cc1	-6	x	1	x	-3	x
COc1ccc(-c2coc3cc(OC(C)=O)ccc3c2=S)cc1	x	x	22*	x	x	x
CCOc1ccc(NC(=O)c2ccc3c(c2)OCCO3)cc1S(=O)(=O)N(CC)CC	0	x	4	x	-4	x
Fc1ccc(N=C2NN=C(c3cc(F)ccc3F)CS2)cc1	-19	-2	7	0	0	-5
COc1ccc(S(=O)(=O)N2CCN(c3cnccn3)CC2)cc1OC	1	x	21*	x	x	x
C[C@H]1CCC/C=C/[C@@H]2C[C@H](O)C[C@H]2[C@H](O)[C@H](S(=O)c2ccc(O)cc2)CC(=O)O1 (some centres undefined)	x	x	73*	x	x	x
CC(C)CN1C(=O)NC(NS(=O)(=O)c2ccc(N)cc2)(C(F)(F)F)C1=O (centres undefined)	4	3	24*	3	3	0
C/C(=N/NC(=O)c1cc2ccccc2cc1O)C1C(=O)c2ccccc2C1=O	-7	-2	4	75*	79*	18
COc1ccc(-c2cc(-c3c(O)c(OC)c4occc4c3OC)[nH]n2)cc1	0	2	2	11	33*	-4
N#CC1(C#N)CC(C=O)=C(N)C1(C#N)CC(=O)c1ccc(F)cc1 (centres undefined)	-16	-12	24*	-1	-6	1
CC(=O)OCC1=C(C(=O)O)N2C(=O)C(NC(=O)CCn3nc(C(F)(F)F)c(Br)c3C3CC3)C2SC1 (centres undefined)	-3	-10	25*	1	3	18
C#CCOCCOCCOCCNc1nc(N2CCN(C(=O)[C@H](CCCCN)n3cc([C@@H](N)CO)nn3)CC2)nc(N2CCN(C(=O)[C@H](Cc3ccc(O)cc3)n3cc([C@@H](N)CC(C)C)nn3)CC2)n1	-2	-5	2	-2	2	8
O=C(CN1C(=O)/C(=C\c2ccco2)SC1=S)Nc1ccc(O)cc1C(=O)O	-18	x	43*	10	-27	24
COC(=O)CCCc1nc2ccccc2s1	-3	4	-1	-1	3	-6
CCNC(=S)N=Nc1c(O)[nH]c2ccc([N+](=O)[O-])cc12	-4	-6	1	6	7	45*
Cc1cccc(N2CCN(C(=O)c3cc(S(=O)(=O)N(C)C)ccc3Cl)CC2)c1C	x	x	3	x	x	x
CCOC(=O)CC(=O)Nc1cc2ccc(OC)c(OC)c2cc1C(=O)OCC	x	x	-1	x	x	x
Cc1nc2cc3nc(C)sc3cc2s1	1	-8	22*	-3	-1	-2
CC(=O)c1ccc(OCC(=O)NCCC2=CCCCC2)cc1	x	x	0	x	x	x
O=C(C1CC(=O)N(c2ccc(Cl)cc2)C1)N1CCCCCC1 (centres undefined)	-6	x	0	1	-3	4
O=C(Nc1ccc2nc(-c3ccco3)c(-c3ccco3)nc2c1)N1CCCCCC1	-12	0	x	40*	7	60*
O=C1CC(N2CCN(c3nc4ccccc4s3)CC2)C(=O)N1Cc1cccs1 (centres undefined)	4	-11	2	2	3	-1
CCCC(CCC)C(=O)Nc1ccc2c(c1)N(C(=O)CN1CCN(C)CC1)c1ccccc1CC2	-1	7	-2	0	0	0
O=C(NC(=S)NC1CCSC1=O)c1ccc([N+](=O)[O-])cc1 (centres undefined)	-3	x	10	4	5	10
SMILES	PAD4 inh	RBBP9 inh	PRMT1 FP inh	Fam108B counter	PME-1 inh	GSTO1 inh
O=C1Nc2ccccc2/C1=N\N=C\C1=C(N2CCOCC2)C(=C\c2ccccc2)/CC1	0	2	1	10	31*	7
COc1ccc(O)c(/C=N/c2sc(C)c(C)c2C#N)c1	-4	1	24*	6	-1	4
CC(=O)OCC1=C(C(=O)O)N2C(=O)C(NC(=O)CCn3nc(C)c(Cl)c3C)C2SC1 (centres undefined)	-2	1	24*	-2	-4	-8
Cc1ccc(S(=O)(=O)/N=C2/NC(=O)/C(=C/c3ccccc3)S2)cc1	-4	-2	2	-9	0	-42
COc1ccc(-c2nc3ccccn3c2NC2CCCCC2)cc1SC1CCCCC1	0	x	6	5	2	2
N#Cc1ccc(C(C(=O)NC2CCCCC2)n2c(=O)c(-c3ccco3)nc3ccccc32)cc1 (centres undefined)	x	x	22*	x	x	x
Cc1nc(S/C(=C\c2ccc(OCc3ccccc3Cl)cc2)C(=O)O)n[nH]1	1	-1	-1	6	0	-4
NC(=S)N=Nc1c(O)[nH]c2c(Br)cc(Br)cc12	1	0	3	-9	5	39*
Cc1nc2ccccc2n1/N=C/c1ccc([N+](=O)[O-])s1	-15	-6	-3	-9	7	47*
COC(=O)C1=C(C)Nc2ccc(C)cc2S1	4	-6	24*	2	-1	3
O=[N+]([O-])c1ccccc1S(=O)(=O)NC1CCCCCCC1	4	x	0	-2	3	12
COC(=O)CCCC1=CC2=CC(=O)C(C)(OC(=O)c3ccc(Cl)nc3)C(=O)C2=CO1 (centres undefined)	5	x	x	8	8	35*
Oc1[nH]c2ccccc2c1N=Nc1ncnc2c1oc1ccccc12	-1	-3	-7	4	30*	1
CCc1cccc2c(C(=O)CN3C(=O)NC4(CCCCCC4)C3=O)c[nH]c12	-1	x	0	x	-2	x
COc1cc(CN(C)c2ccc(S(=O)(=O)N3CCCC3)cn2)ccc1OC(F)F	x	x	4	x	x	x
COc1ccc(C(c2nnnn2C(C)(C)C)N2CCN(c3nc4ccccc4s3)CC2)cc1OC (centres undefined)	x	-8	-1	x	x	x
COc1ccc(CCNC(=O)CSc2ccc3ccccc3c2)cc1OC	-8	0	3	3	1	-4
C[C@@H]1CCCCO[C@@H](CN(C)Cc2ccc(Cl)c(Cl)c2)[C@@H](C)CN([C@H](C)CO)C(=O)c2cc(NC(=O)Nc3ccccc3)ccc2O1	x	x	4	x	x	x
O=c1ccc2nc3ccccc3sc-2c1	x	x	22*	x	x	x
CC(=O)Nc1ccc(S(=O)(=O)NNC(=O)CCC(=O)NCc2ccccc2)cc1	1	x	-1	x	x	x
